Source: ChEMBL document CHEMBL1909581, “Growth inhibition of human lung cancer cells via down-regulation of epidermal growth factor receptor signaling by yuanhuadine, a daphnane diterpene from Daphne genkwa” (J Nat Prod, 2011)
The source made the active and inactive calls. The rule behind the calls is not given here.

What was measured:
[1] = test system: A549; experiment: Cell cycle arrest in human A549 cells assessed as accumulation at S phase at 5 nM after 48 hrs by propidium iodide staining-based flow cytometric analysis (reference value: 31.6 %); format: functional
[2] = test system: A549; experiment: Cell cycle arrest in human A549 cells assessed as accumulation at G2/M phase at 5 nM after 24 hrs by propidium iodide staining-based flow cytometric analysis (reference value: 18.9 %); format: functional
[3] = test system: Mus musculus; experiment: Toxicity in BALB/c mouse xenografted with human A549 cells in assessed as body weight at 0.5 mg/kg, po once daily for 14 days measured for 27 days relative to control; format: organism-based; design: dose 0.5 mg/kg, route oral; conditions: in vivo, 648 h
Outline: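 Female nu/nu mice were injected sc in the right flank with 3 × 10^6 A549 cells. At about 100 mm3 tumour volume, mice were randomised into groups of five. Compound was given orally at 0.2 or 0.5 mg/kg once daily for 14 days in ethanol/Tween 80/H2O (1:1:98). Body weight and overt toxicity were monitored against vehicle controls.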

[4] = test system: NCI-H1993; experiment: Antiproliferative activity against human NCI-H1993 cells after 3 days by SRB assay; format: functional, cell-based; conditions: NCI-H1993, 72 h
[5] = test system: A549; experiment: Cell cycle arrest in human A549 cells assessed as accumulation at G2/M phase at 20 nM after 24 hrs by propidium iodide staining-based flow cytometric analysis (reference value: 18.9 %); format: functional
[6] = test system: A549; experiment: Cell cycle arrest in human A549 cells assessed as accumulation at Sub-G1 phase at 100 nM after 24 hrs by propidium iodide staining-based flow cytometric analysis (reference value: 0.2 %); format: functional
[7] = test system: A549; experiment: Cell cycle arrest in human A549 cells assessed as accumulation at G0/G1 phase at 5 nM after 24 hrs by propidium iodide staining-based flow cytometric analysis (reference value: 49.6 %); format: functional
[8] = test system: A549; experiment: Cell cycle arrest in human A549 cells assessed as accumulation at Sub-G1 phase at 20 nM after 24 hrs by propidium iodide staining-based flow cytometric analysis (reference value: 0.2 %); format: functional
[9] = test system: A549; experiment: Downregulation of cyclin E expression in human A549 cells at G1 phase at 5 to 100 nM after 24 to 48 hrs by Western blot analysis; format: functional, cell-based
Outline: (§1)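 A549 cells treated with a range of concentrations for 24 or 48 h. Lysates run on 6–15% SDS-PAGE and blotted to PVDF, blocked in 5% milk/PBST. Primary antibodies overnight at 4 °C, secondary 2 h at room temperature, ECL detection. Representative of three independent experiments.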

[10] = test system: A549; experiment: Cell cycle arrest in human A549 cells assessed as accumulation at G0/G1 phase at 20 nM after 24 hrs by propidium iodide staining-based flow cytometric analysis (reference value: 49.6 %); format: functional
[11] = target: Epidermal growth factor receptor (Homo sapiens) (UniProt P00533); experiment: Inhibition of EGFR phosphorylation in […]-stimulated human A549 cells pretreated at 20 nM by Western blot analysis; format: cell-based
Sequence of Epidermal growth factor receptor (Homo sapiens) (P00533 whole entry): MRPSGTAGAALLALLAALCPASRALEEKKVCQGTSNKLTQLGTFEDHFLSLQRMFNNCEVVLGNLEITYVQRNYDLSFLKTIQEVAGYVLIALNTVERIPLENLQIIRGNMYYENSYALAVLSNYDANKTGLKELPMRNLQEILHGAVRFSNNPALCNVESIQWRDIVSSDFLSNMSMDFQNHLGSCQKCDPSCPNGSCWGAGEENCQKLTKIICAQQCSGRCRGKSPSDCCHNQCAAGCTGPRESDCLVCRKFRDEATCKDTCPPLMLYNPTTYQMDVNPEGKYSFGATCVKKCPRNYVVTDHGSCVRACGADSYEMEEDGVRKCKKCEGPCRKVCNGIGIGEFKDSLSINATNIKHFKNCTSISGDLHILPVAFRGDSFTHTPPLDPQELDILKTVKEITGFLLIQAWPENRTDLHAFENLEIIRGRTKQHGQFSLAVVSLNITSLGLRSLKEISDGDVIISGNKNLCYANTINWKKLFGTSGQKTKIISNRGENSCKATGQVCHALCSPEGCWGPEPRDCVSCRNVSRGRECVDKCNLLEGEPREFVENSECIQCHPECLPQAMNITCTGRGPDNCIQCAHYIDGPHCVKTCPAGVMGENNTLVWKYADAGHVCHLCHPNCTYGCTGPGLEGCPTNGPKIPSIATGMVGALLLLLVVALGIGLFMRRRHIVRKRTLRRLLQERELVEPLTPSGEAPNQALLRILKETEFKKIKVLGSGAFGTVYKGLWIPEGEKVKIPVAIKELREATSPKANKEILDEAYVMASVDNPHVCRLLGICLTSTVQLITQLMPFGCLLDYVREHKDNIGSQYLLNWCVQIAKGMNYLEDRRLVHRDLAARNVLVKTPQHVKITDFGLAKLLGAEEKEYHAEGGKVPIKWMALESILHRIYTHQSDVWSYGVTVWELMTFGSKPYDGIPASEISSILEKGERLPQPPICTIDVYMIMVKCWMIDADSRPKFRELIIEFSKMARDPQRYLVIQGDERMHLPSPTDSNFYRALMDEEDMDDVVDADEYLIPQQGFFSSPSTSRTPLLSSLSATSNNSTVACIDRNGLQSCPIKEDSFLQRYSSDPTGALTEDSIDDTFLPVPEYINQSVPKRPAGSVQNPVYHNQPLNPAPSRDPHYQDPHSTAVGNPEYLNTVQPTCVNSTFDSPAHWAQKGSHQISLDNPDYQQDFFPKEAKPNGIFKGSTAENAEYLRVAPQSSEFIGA
Outline: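 A549 cells serum-starved 24 h, pretreated with 20 nM for 2 h, then stimulated with EGF (10 ng/mL) for 10 min. EGFR, Akt and ERK phosphorylation and levels assessed by Western blot.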

[12] = test system: A549; experiment: Antiproliferative activity against human A549 cells assessed as growth inhibition incubated for 24 hrs measured 48 hrs after compound washout by SRB assay; format: functional, cell-based
[13] = test system: A549; experiment: Downregulation of cyclin A expression in human A549 cells at G1 phase at 5 to 100 nM after 24 to 48 hrs by Western blot analysis; format: functional, cell-based; outline: as §1
[14] = test system: A549; experiment: Downregulation of CDK2 expression in human A549 cells at G1 phase at 5 to 100 nM after 24 to 48 hrs by Western blot analysis; format: functional, cell-based; outline: as §1
[15] = test system: A549; experiment: Downregulation of CDC2 expression in human A549 cells at G2/M phase at 5 to 100 nM after 24 to 48 hrs by Western blot analysis; format: functional, cell-based; outline: as §1
[16] = target: Serine/threonine-protein kinase mTOR (Homo sapiens) (UniProt P42345); experiment: Inhibition of MTOR-mediated 4EBP1 phosphorylation in human A549 cells at 20 nM after 24 to 48 hrs by Western blot analysis; format: cell-based
Outline: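 A549 cells (RPMI 1640, 10% FBS, 37 °C, 5% CO2) exposed to the compound at various concentrations for 24 or 48 h. Lysates run on 6–15% SDS-PAGE, transferred to PVDF, probed with primary antibodies overnight at 4 °C, and detected by ECL. Blots shown are representative of three independent experiments.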

[17] = test system: A549; experiment: Antiproliferative activity against human A549 cells assessed as growth inhibition incubated for 24 hrs measured 24 hrs after compound washout by SRB assay; format: functional, cell-based
Outline: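 A549 cells exposed to a range of concentrations for 24 h, washed with PBS and kept in drug-free medium for 24 h. Compared with continuous 24 h and 48 h exposure. Viability read by SRB. Means ± SE of triplicate tests.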

[18] = target: Epidermal growth factor receptor (Homo sapiens) (UniProt P00533); experiment: Inhibition of EGFR-mediated Akt phosphorylation in EGF-stimulated human A549 cells pretreated at 20 nM by Western blot analysis; format: cell-based
Outline: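 A549 cells serum-starved 24 h, pretreated with 20 nM compound for 2 h, then stimulated with EGF (10 ng/mL) for 10 min. Levels of EGFR, Akt and ERK read by Western blot.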

[19] = test system: SW480; experiment: Antiproliferative activity against human SW480 cells after 3 days by SRB assay; format: functional, cell-based; conditions: SW480, 72 h
Outline: (§2)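 Cells seeded at 5 × 10^4 cells/mL and exposed to a range of concentrations for 3 days. Fixed with 10% TCA, then SRB stain read. Growth expressed as % of solvent-treated control. IC50 obtained by nonlinear regression of percent survival versus concentration.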

[20] = test system: A549; experiment: Antiproliferative activity against human A549 cells after 3 days by SRB assay; format: functional, cell-based; conditions: A549, 72 h; outline: as §2

C=C(C)[C@@]12O[C@@]3(/C=C/C=C/CCCCC)O[C@@H]1[C@@H]1[C@@H]4O[C@]4(CO)[C@@H](O)[C@]4(O)C(=O)C(C)=C[C@H]4[C@@]1(O3)[C@H](C)[C@H]2OC(C)=O [YUANHUADINE]
Activity [1]: 12% | Activity [2]: 27.5% | Activity [3]: Non-toxic | IC50 [4]: 4.7 nM | Activity [5]: 24.5% | Activity [6]: 0.3% | Activity [7]: 67% | Activity [8]: 1.8% | Activity [9]: Active | Activity [10]: 68.2% | inhibition [11]: Active | growth inhibition (GI) [12]: inactive | Activity [13]: Active | Activity [14]: Active | Activity [15]: Active | inhibition [16]: Active | growth inhibition (GI) [17]: Active | inhibition [18]: Active | IC50 [19]: 11800 nM | IC50 [20]: 12 nM
